Experiments:
[1] = molecular target: T1, Bifunctional dihydrofolate reductase-thymidylate synthase (Trypanosoma cruzi, UniProt Q27793); experiment: Inhibition of Trypanosoma cruzi DHFR by spectrophotometric assay
Summary of the method: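 Recombinant bifunctional T. cruzi DHFR-TS in 50 mM Tris-HCl pH 7.0 with DHF, 100 µM NADPH and 0.5–1.0 µg enzyme; velocity from absorbance at 340 nm over 30 s at 22.6 °C. IC50 from velocities at several inhibitor concentrations for each of three DHF concentrations, then averaged; Ki calculated from IC50. Triplicates, repeated on different days.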

[2] = molecular target: T2, Dihydrofolate reductase (Homo sapiens, UniProt P00374); experiment: Inhibition of human DHFR by spectrophotometric assay
T2 sequence (P00374 whole entry): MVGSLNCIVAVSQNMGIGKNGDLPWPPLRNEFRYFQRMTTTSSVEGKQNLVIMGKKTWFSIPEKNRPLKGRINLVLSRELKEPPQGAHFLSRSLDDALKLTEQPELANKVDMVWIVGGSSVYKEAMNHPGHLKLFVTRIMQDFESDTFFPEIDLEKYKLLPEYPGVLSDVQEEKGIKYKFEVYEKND

[3] = molecular target: T1, Bifunctional dihydrofolate reductase-thymidylate synthase; experiment: Inhibition of Trypanosoma cruzi DHFR by Lineweaver-Burke plot
Summary of the method: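 Recombinant bifunctional T. cruzi DHFR-TS; 50 mM Tris-HCl pH 7.0 with DHF, 100 µM NADPH and 0.5–1.0 µg enzyme; initial velocity followed at 340 nm for 30 s at 22.6 °C. Velocities taken at five DHF concentrations for each of three inhibitor concentrations; Ki read from Lineweaver–Burk plots.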

T1 sequence (Q27793 whole entry): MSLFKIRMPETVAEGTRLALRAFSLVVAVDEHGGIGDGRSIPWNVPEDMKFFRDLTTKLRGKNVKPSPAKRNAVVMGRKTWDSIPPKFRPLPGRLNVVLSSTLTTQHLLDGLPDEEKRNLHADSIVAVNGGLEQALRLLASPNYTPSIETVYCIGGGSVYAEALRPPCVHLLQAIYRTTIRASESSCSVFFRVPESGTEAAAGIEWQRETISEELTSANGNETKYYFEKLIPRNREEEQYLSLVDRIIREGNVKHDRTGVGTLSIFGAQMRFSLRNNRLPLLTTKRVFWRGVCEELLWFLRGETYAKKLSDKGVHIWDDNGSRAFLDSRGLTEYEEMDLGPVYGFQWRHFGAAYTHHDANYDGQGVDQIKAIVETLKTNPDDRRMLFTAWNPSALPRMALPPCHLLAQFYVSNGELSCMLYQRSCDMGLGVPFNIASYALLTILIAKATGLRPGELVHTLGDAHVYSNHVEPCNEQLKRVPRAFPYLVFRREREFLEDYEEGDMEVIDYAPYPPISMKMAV

`COc1ccc(NCc2ccc3nc(N)nc(N)c3c2)cc1OC` was tested, and the IC50 [1] was 27.1 nM, the Ki [1] was 1.6 nM and the IC50 [2] was 85.5 nM. For the same compound, the Ki [2] was 11.8 nM and the Ki [3] was 4.75 nM.
With `CCCN(Cc1ccc2nc(N)nc(N)c2c1)c1ccc(OC)c(OCCCCC(=O)OC)c1` the IC50 [1] was 422 nM, the Ki [1] was 24.9 nM and the IC50 [2] was 1340 nM. The Ki [2] was 188 nM.
For `COc1ccc(NCc2ccc3nc(N)nc(N)c3c2)cc1OCCCC(=O)O`, the IC50 [1] was 61 nM, the Ki [1] was 3.6 nM and the IC50 [2] was 357 nM. It also gave a Ki [2] of 49.8 nM.
With `COC(=O)CCCCOc1cc(NCc2ccc3nc(N)nc(N)c3c2)ccc1OC` the IC50 [1] was 27 nM, the Ki [1] was 1.6 nM and the IC50 [2] was 93.5 nM. For the same compound, the Ki [2] was 13 nM.
Work on `COC(=O)c1ccc(COc2cc(NCc3ccc4nc(N)nc(N)c4c3)ccc2OC)cc1` yielded an IC50 [1] of 57.5 nM, a Ki [1] of 3.3 nM and an IC50 [2] of 175 nM. The Ki [2] was 24.5 nM.
For `CCOC(=O)CCCOc1cc(NCc2ccc3nc(N)nc(N)c3c2)ccc1OC`, the IC50 [1] was 23.8 nM, the Ki [1] was 1.3 nM and the IC50 [2] was 68.3 nM. For the same compound, the Ki [2] was 9.6 nM and the Ki [3] was 5.68 nM.
Work on `COc1cc(NCc2ccc3nc(N)nc(N)c3c2C)cc(OC)c1OC` [TRIMETREXATE] yielded an IC50 [1] of 20.2 nM and a Ki [1] of 6.6 nM.
